We go through 35 molecules from ChEMBL document CHEMBL1136119, “Novel IKK inhibitors: beta-carbolines” (Bioorg Med Chem Lett, 2003).

The target in assay [1] is T1, Inhibitor of nuclear factor kappa-B kinase subunit beta (Homo sapiens, UniProt O14920).
T1 sequence (O14920 whole entry): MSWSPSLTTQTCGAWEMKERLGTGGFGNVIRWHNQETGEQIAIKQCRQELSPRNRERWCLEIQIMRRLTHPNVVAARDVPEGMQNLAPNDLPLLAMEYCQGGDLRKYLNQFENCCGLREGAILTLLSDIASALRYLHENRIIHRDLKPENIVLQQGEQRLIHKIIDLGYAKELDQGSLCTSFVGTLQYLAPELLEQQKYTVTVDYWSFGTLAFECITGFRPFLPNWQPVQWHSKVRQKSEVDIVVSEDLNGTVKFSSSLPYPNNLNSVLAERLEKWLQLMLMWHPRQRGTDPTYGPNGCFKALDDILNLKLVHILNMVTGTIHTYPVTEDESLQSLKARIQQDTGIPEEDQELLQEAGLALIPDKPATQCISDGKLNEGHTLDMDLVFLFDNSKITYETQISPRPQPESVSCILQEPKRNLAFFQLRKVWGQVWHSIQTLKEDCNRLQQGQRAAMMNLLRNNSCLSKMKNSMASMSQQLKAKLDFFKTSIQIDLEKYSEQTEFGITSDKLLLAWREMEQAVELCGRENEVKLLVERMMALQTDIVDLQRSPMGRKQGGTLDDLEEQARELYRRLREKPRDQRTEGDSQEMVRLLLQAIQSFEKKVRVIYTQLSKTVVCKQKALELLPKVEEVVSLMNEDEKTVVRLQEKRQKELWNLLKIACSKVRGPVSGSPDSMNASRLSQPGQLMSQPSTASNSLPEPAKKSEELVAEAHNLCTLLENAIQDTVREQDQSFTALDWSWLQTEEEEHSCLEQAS
Briefly: Inhibitory activity against IkappaB kinase(IKK) isolated from HeLa cells activated with recombinant […] in an ELISA phosphorylation assay. In kind it is cell-free. (In general: ELISA stands for enzyme-linked immunosorbent assay.)

Another assay addresses Protein kinase C (PKC). Briefly: Inhibitory activity against protein kinase C. In kind it is protein assay.
The target in another assay is Casein kinase II (Homo sapiens, UniProt P19784+P67870+P68400). Briefly: Inhibitory activity against CKII kinase. The class given is protein-complex assay.
The target of assay [2] is T2, cAMP-dependent protein kinase (PKA) (Homo sapiens, UniProt P22694+P17612+P22612). Briefly: Inhibitory activity against protein kinase A. The class given is protein assay.
In assay [3] the target is NF-kappa-B essential modulator (Homo sapiens, UniProt Q9Y6K9). Briefly: Inhibition of GST-IkB phosphorylation by TNF-alpha stimulated HeLa cell lysate (IP-IKKgamma). The class given is functional, cell-free. A digest of the protocol: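 Endogenous IKK complex immunoprecipitated with anti-IKKγ antibody from HeLa cells stimulated with TNF-α (20 ng/mL, 5 min) and lysed in NP-40 IP buffer; beads preincubated with varying inhibitor concentrations 30 min at 30 °C; reaction started with bacterially expressed GST-IκB[5-55] plus MgATP with [γ-32P]ATP, 30 min at 30 °C; phosphorylated substrate quantified by SDS-PAGE and phosphorimaging; IC50.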

The next assay relates to Mus musculus. Briefly: Systemic level of TNF-alpha after oral administration in mice. The class given is functional. In a few lines:
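Female BALB/c mice given compound orally (50 mg/kg, 5 mL/kg), followed by intraperitoneal E. coli LPS (serotype 0127:B8); blood taken by cardiac puncture into heparin after CO2 euthanasia, spun at 4 °C, and plasma TNF-α measured relative to vehicle-treated controls.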

For assay [4], the target named is Casein kinase II (Homo sapiens) (UniProt P67870+P68400+P19784). Briefly: Inhibition of the casein kinase CKII at 25 uM. The class given is protein-complex assay.
In assay [5] the target is T2, cAMP-dependent protein kinase (PKA). Briefly: Inhibition of Protein kinase A at 25 uM. In kind it is protein assay.
In assay [6] the target is Protein kinase C (PKC) (Homo sapiens) (UniProt O94806+P41743+P17252+P05129+Q05655+P05771+Q05513+Q02156+P24723+Q15139+Q04759). Briefly: Inhibition of Protein kinase C at 25 uM. The class given is protein assay.
The test system of another assay is HeLa. Briefly: Inhibition of IkappaB kinase(IKK) from HeLa cells activated by recombinant MEKK1 in ELISA at 25 uM. In kind it is cell-based. As to conditions: Homo sapiens.

Casein kinase II, sequence (P67870 whole entry): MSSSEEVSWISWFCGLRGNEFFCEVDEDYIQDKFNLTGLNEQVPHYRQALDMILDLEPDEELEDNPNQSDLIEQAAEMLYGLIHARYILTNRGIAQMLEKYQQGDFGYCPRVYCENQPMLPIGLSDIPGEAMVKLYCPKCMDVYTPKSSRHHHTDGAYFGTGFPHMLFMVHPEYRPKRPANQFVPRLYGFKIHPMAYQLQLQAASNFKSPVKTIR
Casein kinase II, sequence (P68400 whole entry): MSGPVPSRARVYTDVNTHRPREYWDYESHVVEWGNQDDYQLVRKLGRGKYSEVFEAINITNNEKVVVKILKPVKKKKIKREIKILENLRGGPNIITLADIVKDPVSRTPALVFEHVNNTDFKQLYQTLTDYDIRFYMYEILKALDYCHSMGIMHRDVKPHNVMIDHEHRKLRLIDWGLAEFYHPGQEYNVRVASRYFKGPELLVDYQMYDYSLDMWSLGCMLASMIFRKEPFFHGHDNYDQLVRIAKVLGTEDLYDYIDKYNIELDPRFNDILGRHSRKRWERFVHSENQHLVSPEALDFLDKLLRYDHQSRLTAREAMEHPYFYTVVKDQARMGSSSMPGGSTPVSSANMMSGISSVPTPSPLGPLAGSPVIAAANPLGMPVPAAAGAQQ
Casein kinase II, sequence (P19784 whole entry): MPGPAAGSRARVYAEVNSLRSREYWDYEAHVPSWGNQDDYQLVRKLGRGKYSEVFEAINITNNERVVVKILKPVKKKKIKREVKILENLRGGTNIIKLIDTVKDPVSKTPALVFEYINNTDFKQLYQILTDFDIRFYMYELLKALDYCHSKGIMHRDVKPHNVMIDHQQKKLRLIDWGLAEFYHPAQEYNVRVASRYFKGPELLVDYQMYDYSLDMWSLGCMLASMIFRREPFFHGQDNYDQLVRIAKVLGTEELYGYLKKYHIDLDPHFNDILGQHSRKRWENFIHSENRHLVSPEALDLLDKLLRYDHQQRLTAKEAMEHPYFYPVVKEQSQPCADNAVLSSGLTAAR
NF-kappa-B essential modulator, sequence (Q9Y6K9 whole entry): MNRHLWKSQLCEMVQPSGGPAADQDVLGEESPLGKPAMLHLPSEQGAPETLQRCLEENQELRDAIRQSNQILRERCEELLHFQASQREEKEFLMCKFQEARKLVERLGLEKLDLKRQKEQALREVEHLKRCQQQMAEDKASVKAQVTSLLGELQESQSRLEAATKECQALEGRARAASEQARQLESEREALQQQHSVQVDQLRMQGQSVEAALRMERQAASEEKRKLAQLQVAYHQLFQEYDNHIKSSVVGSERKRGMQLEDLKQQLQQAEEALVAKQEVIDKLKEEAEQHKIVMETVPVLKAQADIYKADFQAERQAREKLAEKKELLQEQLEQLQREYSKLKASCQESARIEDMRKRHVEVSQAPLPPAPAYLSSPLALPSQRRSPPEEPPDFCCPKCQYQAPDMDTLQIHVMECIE

By IC50 is commonly meant the concentration that gives 50% inhibition. For `O=C(Cc1ccccn1)Nc1cc(Cl)cc2c1[nH]c1cnccc12`, the IC50 is 3 µM in assay [1], more than 25 µM against Protein kinase C (PKC), more than 25 µM against Casein kinase II and more than 25 µM in assay [2].
Turning to `Fc1ccc2[nH]c3cnccc3c2c1`, the IC50 in assay [1] was 2 µM; against Protein kinase C (PKC) it was more than 25 µM; at Casein kinase II, more than 25 µM; in assay [2], more than 25 µM.
With `Clc1cc(Cl)c2[nH]c3cnccc3c2c1`, the IC50 is 0.2 µM in [1], more than 25 µM against Protein kinase C (PKC), more than 25 µM against Casein kinase II and more than 25 µM in assay [2].
Turning to `Clc1cc(NCc2ccccc2)c2[nH]c3cnccc3c2c1`, the IC50 in assay [1] was more than 20 µM; on Protein kinase C (PKC) it was more than 25 µM; at Casein kinase II it was more than 25 µM; in [2] it was more than 25 µM.
Consider `COc1ccc(C(=O)Nc2cc(Cl)cc3c2[nH]c2cnccc23)cc1`, for which the IC50 in [1] was 1.3 µM; against Protein kinase C (PKC) it was more than 25 µM; on Casein kinase II it was more than 25 µM; in [2] it was more than 25 µM.
On to `COC(=O)Nc1cc(Cl)cc2c3cc[nH]cc-3nc12`, for which the IC50 in assay [1] was 0.7 µM; at Protein kinase C (PKC) it was more than 25 µM; on Casein kinase II it was more than 25 µM; in [2], more than 25 µM.
As for `COc1ccc2[nH]c3cnccc3c2c1`, the IC50 was 4 µM in assay [1], more than 25 µM at Protein kinase C (PKC), more than 25 µM against Casein kinase II and more than 25 µM in assay [2].
Regarding `CN(C)c1cc(Cl)cc2c3cc[nH]cc-3nc12`, the concentration for half-maximal inhibition (IC50) in [1] was found to be 1.8 µM.
Consider `O=C(Nc1cc(Cl)cc2c1[nH]c1cnccc12)c1ccccn1`, for which the IC50 was 1 µM in assay [1], more than 25 µM against Protein kinase C (PKC), more than 25 µM against Casein kinase II and more than 25 µM in assay [2].
Consider `FC(F)(F)c1ccc2[nH]c3cnccc3c2c1`, for which the IC50 in assay [1] is 1.1 µM.
What is called EC50 is the concentration giving half of the maximal effect. Low values mean higher potency in that assay, high ones lower potency in that assay. Consider `O=C(Nc1cc(Cl)cc2c1[nH]c1cnccc12)c1cccnc1`, for which the concentration for half-maximal inhibition (IC50) was 0.1 µM in [1], more than 25 µM against Protein kinase C (PKC), more than 25 µM against Casein kinase II and more than 25 µM in assay [2]. This molecule also gave a concentration giving a half-maximal response (EC50) in assay [3] of 0.15 µM. The same molecule came in with a Reduction with Mus musculus of 60%.
Turning to `Clc1cc2c3cc[nH]cc-3nc2c(Cl)c1OCC1CCCCC1`, the IC50 is 3 µM in [1], more than 25 µM against Protein kinase C (PKC), more than 25 µM against Casein kinase II and more than 25 µM in assay [2].
Regarding `O=C(Oc1c(Cl)cc2c3cc[nH]cc-3nc2c1Cl)N1CCOCC1`, in assay [1], the IC50 was determined as 3.2 µM.
For `O=C(Nc1cc(Cl)cc2c1[nH]c1cnccc12)N1CCOCC1`, the IC50 is more than 20 µM in [1], more than 25 µM against Protein kinase C (PKC), more than 25 µM on Casein kinase II and more than 25 µM in assay [2].
On to `c1ccc2c(c1)[nH]c1cnccc12` [NORHARMANE], for which the IC50 was 15 µM in assay [1], more than 25 µM against Protein kinase C (PKC), more than 25 µM against Casein kinase II and more than 25 µM in [2].
As to `Oc1c(Cl)cc2c3cc[nH]cc-3nc2c1Cl`, the IC50 in [1] is 11 µM; against Protein kinase C (PKC), more than 25 µM; against Casein kinase II, more than 25 µM; in [2], more than 25 µM.
For the molecule `O=[N+]([O-])c1cc(Cl)cc2c3cc[nH]cc-3nc12`, the half-inhibitory concentration (IC50) in assay [1] was 4 µM; on Protein kinase C (PKC), more than 25 µM; at Casein kinase II, more than 25 µM; in assay [2], more than 25 µM.
For the molecule `COc1c(Cl)cc2c3cc[nH]cc-3nc2c1Cl`, the concentration for half-maximal inhibition (IC50) in [1] is 0.17 µM; on Protein kinase C (PKC), more than 25 µM; against Casein kinase II it was more than 25 µM; in assay [2], more than 25 µM.
Broadly, the inhibition is the share of the control response that was lost under treatment. With `COc1ccc2[nH]c3cnccc3c2c1Br`, the inhibition in [4] came out at 75%; in [5], 10%; in [6] it was 65%; in the assay with HeLa it was 90%. For the same molecule, the half-maximal inhibitory concentration (IC50) in assay [1] came out at 1 µM; at Protein kinase C (PKC) it was 15 µM; against Casein kinase II, 2 µM.
As for `O=C(Nc1cc(Cl)cc2c1[nH]c1cnccc12)c1ccncc1`, the half-maximal inhibitory concentration (IC50) in assay [1] was 0.3 µM; against Protein kinase C (PKC) it was more than 25 µM; on Casein kinase II, more than 25 µM; in [2], more than 25 µM.
For `O=S(=O)(Nc1cc(Cl)cc2c1[nH]c1cnccc12)c1ccccc1`, the concentration for half-maximal inhibition (IC50) in assay [1] is more than 20 µM; against Protein kinase C (PKC), more than 25 µM; against Casein kinase II, more than 25 µM; in assay [2], more than 25 µM.
For the molecule `CC(=O)Nc1cc(Cl)cc2c3cc[nH]cc-3nc12`, the IC50 in assay [1] is 0.6 µM; against Protein kinase C (PKC), more than 25 µM; at Casein kinase II, more than 25 µM; in assay [2] it was more than 25 µM.
Turning to `Clc1cc2c([nH]c3cnccc32)c(Cl)c1OCC1CC1`, the IC50 in assay [1] is 0.08 µM; on Protein kinase C (PKC) it was more than 25 µM; at Casein kinase II, more than 25 µM; in assay [2], more than 25 µM.
Turning to `COc1ccccc1C(=O)Nc1cc(Cl)cc2c1[nH]c1cnccc12`, the IC50 in [1] was more than 20 µM; against Protein kinase C (PKC), more than 25 µM; on Casein kinase II, more than 25 µM; in assay [2] it was more than 25 µM.
Regarding `CS(=O)(=O)Nc1cc(Cl)cc2c3cc[nH]cc-3nc12`, the concentration for half-maximal inhibition (IC50) in assay [1] is 8.3 µM; at Protein kinase C (PKC) it was more than 25 µM; on Casein kinase II, more than 25 µM; in assay [2], more than 25 µM.
As to `Brc1ccc2[nH]c3cnccc3c2c1`, the IC50 in [1] is 0.6 µM; on Protein kinase C (PKC), more than 25 µM; at Casein kinase II, more than 25 µM; in assay [2], more than 25 µM.
As for `Nc1cc(Cl)cc2c3cc[nH]cc-3nc12`, the IC50 in assay [1] stood at 1.3 µM.
Turning to `CNc1cc(Cl)cc2c3cc[nH]cc-3nc12`, in assay [1], the half-inhibitory concentration (IC50) is 1.8 µM.
`CCOc1c(Cl)cc2c3cc[nH]cc-3nc2c1Cl`: the half-maximal inhibitory concentration (IC50) in assay [1] was 0.14 µM; on Protein kinase C (PKC) it was more than 25 µM; against Casein kinase II, more than 25 µM; in [2], more than 25 µM.
As to `N#Cc1ccc2[nH]c3cnccc3c2c1`, the IC50 in assay [1] came to 1.1 µM.
With `COc1cccc(C(=O)Nc2cc(Cl)cc3c2[nH]c2cnccc23)c1`, the IC50 in assay [1] is 0.6 µM; at Protein kinase C (PKC), more than 25 µM; against Casein kinase II, more than 25 µM; in [2], more than 25 µM.
As for `O=C(Nc1cc(Cl)cc2c1[nH]c1cnccc12)c1ccccc1`, the IC50 was 0.7 µM in [1], more than 25 µM against Protein kinase C (PKC), more than 25 µM on Casein kinase II and more than 25 µM in [2].
Consider `Clc1ccc2[nH]c3cnccc3c2c1`, for which the half-inhibitory concentration (IC50) in [1] was 0.6 µM; on Protein kinase C (PKC), more than 25 µM; at Casein kinase II, more than 25 µM; in [2], more than 25 µM.
On to `CNC(=O)Nc1cc(Cl)cc2c3cc[nH]cc-3nc12`, for which the 50% inhibitory concentration (IC50) is more than 20 µM in assay [1], more than 25 µM against Protein kinase C (PKC), more than 25 µM against Casein kinase II and more than 25 µM in [2].
Turning to `O=C(CCCO)Nc1cc(Cl)cc2c3cc[nH]cc-3nc12`, the IC50 was more than 20 µM in assay [1], more than 25 µM on Protein kinase C (PKC), more than 25 µM on Casein kinase II and more than 25 µM in [2].
